# Screens deposited in PubChem by several laboratories.
# Redox H2O2 prof: compounds producing H2O2 with reducing agent – biochemical, NIH compound library profiling, artefact control for MLSCN library redox annotation, primary screen | 200,000 tested, 0.03% active | DTT-dependent redox cycling H2O2, phenol red/HRP absorbance; 100% = 100 µM peroxide control, 0% = buffer | activation, % at 10 µM;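 active = activation of at least 50% relative to the plate's high and low controls in the primary single-dose screen; inactive = activation below 50%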;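 also: compound incubated with DTT at 0.8 mM final as the reducing agent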
# Efa HMGR inh: blocks class II HMG-CoA reductase of Enterococcus faecalis; purified E. faecalis HMGR, NADPH absorbance 340 nm kinetic; inhibition, % at 10 µM; 190,000 tested, 0.41% active; AID 1066;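 active = inhibition above a set limit, the median over all tested compounds plus 3 SD, cut at about 9.5% in these data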;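 also: enzyme runs in reverse so mevalonate oxidation gives rising NADPH absorbance; 0% = complete reaction with DMSO and 100% = background rate lacking mevalonate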
# PMI act: activators of human phosphomannose isomerase; purified human PMI, coupled resazurin fluorescence, 20 min; active compounds read high; 1 = vehicle control, 0 substrate-free wells; activation factor at 20 µM; 190,000 tested, 0.005% active; AID 1214;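 active = activation factor of 2 or more at 20 µM, relative to plate controls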
# PMI act hi M6P: activators of human phosphomannose isomerase at near-saturating mannose 6-phosphate; P34949; coupled PMI enzyme assay, resazurin fluorescence, 20 min; active compounds read high; 1 = untreated enzyme, 0 = substrate-free blank; activation factor at 20 µM; 190,000 tested, 0.34% active;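 active = activation factor of 2 or more at 20 µM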
#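 Test system: human phosphomannose isomerase with PGI, G6PDH, diaphorase coupling enzymes; amount: 15 ng/mL PMI; incubation: enzyme reaction with compound 20 min at room temperature; technique: resorufin fluorescence (Ex 544/Em 590 nm) from resazurin via diaphorase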
# Diaphorase act: diaphorase activation or chemical reduction counter-screen. Diaphorase/resazurin coupled assay, resorufin fluorescence, 16 min; active compounds read high; 1 = vehicle wells, 0 = NADH-free wells. activation factor at 20 µM. 190,000 tested, 0.005% active;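 active = diaphorase activity raised at least twofold by the compound at 20 µM; inactive = activation factor below 2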
#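 Material: purified diaphorase enzyme from Clostridium kluyveri; Also added: 0.114 mM NADH and 0.1 mM resazurin, final amounts; Doses: single compound dose of 20 µM, 1% DMSO final; Times: 16 min enzyme reaction, ambient temperature; Detection: resorufin fluorescence, excitation 544 nm, emission 590 nm; Measure: increased resorufin signal from activators or reducing compounds.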
# NCF1 inh: blocks human p47phox regulatory protein of NADPH oxidases; P14598; p47phox/p22phox peptide binding, fluorescence polarization, 2 h; inhibition, % at 24.7 µM; 220,000 tested, 0.53% active; AID 1274;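 active = inhibition above about 30%, limit read from the data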;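 also: 0% = p47phox with labelled peptide and 100% = labelled peptide alone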
# Target sequence (P14598 whole entry, looked up): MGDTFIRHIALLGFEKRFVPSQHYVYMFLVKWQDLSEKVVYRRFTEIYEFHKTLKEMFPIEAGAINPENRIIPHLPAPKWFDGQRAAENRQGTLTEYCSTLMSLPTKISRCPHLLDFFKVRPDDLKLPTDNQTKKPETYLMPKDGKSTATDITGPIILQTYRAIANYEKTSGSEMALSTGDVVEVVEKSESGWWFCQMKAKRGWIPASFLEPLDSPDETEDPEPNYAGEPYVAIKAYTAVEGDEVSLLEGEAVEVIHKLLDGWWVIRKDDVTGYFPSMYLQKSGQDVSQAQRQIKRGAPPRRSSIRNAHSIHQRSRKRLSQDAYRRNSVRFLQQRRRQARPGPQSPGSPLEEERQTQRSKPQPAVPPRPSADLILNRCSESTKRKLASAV
# Numbers without * were called inactive; nt = no result given. Only some compounds are listed: those with a hit (about 1.2% of all), similar ones and a draw of the others.
SMILES,Redox H2O2 prof,Efa HMGR inh,PMI act,PMI act hi M6P,Diaphorase act,NCF1 inh
Cc1ccc(CCN2C(=O)c3ccccc3C2C(=O)NCc2cccnc2)cc1 (stereo not given),0,-4,1.2,1,1,-2
COC(=O)c1ccc(OCC(=O)Nc2ccsc2C(=O)OC)cc1,0,12*,1,1,1,2
COc1ccc(NC(=O)CSc2nncs2)cc1S(N)(=O)=O,nt,nt,nt,nt,nt,-11
CC[n+]1c(C)n(-c2ccccc2)c2ccc(C(=O)OC)cc21,0,16*,1,1,1,3
COCC(=O)N(C)c1nnc(-c2ccc([N+](=O)[O-])cc2)s1,-1,-7,1.1,1,1,35*
COc1ccc2nc(N=Nc3c(O)ccc4ccccc34)sc2c1,1,-3,1.1,0.8,1,34*
Cc1cc(C)c(S(=O)(=O)n2c([N+](=O)[O-])cnc2C)c(C)c1,0,-6,1.3,1.4,0.9,3
CCC1(C)SC(N)=NN1C(C)=O (stereo not given),0,-4,0.9,0.9,0.7,4
Cc1nccn1CC(=O)N/N=C/c1cccs1,nt,nt,nt,nt,nt,-7
CSCCC1Nc2ccc(S(=O)(=O)N3CCOCC3)cc2NC1=O (stereo not given),0,4,1.9,2.6*,0.9,5
CC(C)C1N(C(N)=S)N=CC1(C)C (stereo not given),nt,nt,nt,nt,nt,-4
O=C(O)CSc1nnnn1C1CCCCC1,0,0,1.1,1.1,1.2,-6
O=C(c1ccc(CNc2c(N3CCCC3)c(=O)c2=O)cc1)N1CCN(C2CCCCC2)CC1,0,2,1,1,0.9,35*
CCC(OC(=O)C1=Cc2ccccc2OC1)C(=O)NCc1ccco1 (stereo not given),-1,12*,0.9,0.9,0.8,3
O=C(CSc1ccccc1C(=O)O)c1ccc([N+](=O)[O-])cc1,0,3,1.9,2.2*,1,nt
Cc1ccc(S(=O)(=O)Nc2c(C)n(C)n(-c3ccccc3)c2=O)cc1C(=O)OCC(=O)N1CCCC(C)C1 (stereo not given),0,-5,0.9,0.9,0.9,4
COc1ccc(NS(=O)(=O)c2ccc(N3CCOCC3)c(NC(=O)c3cccc(F)c3)c2)cc1,0,-2,1,0.9,0.8,50*
O=C(c1cc2cc([N+](=O)[O-])ccc2oc1=O)N1CCN(C2CCCCC2)CC1,0,9.7*,0.9,0.8,0.9,-6
COc1cc(/C(C)=N/Nc2ccc(C(=O)O)cc2)cc(OC)c1OC,0,-4,1.6,2.1*,0.9,-7
O=C(c1ccc2c(Cl)c3c(nc2c1)CCCC3)N1CCC(N2CCCCC2)CC1,0,11*,1.1,0.9,0.9,2
Oc1ccccc1/C=N/Nc1ncc(Br)cn1,0,-8,0.8,0.8,0.9,-7
O=C(Nc1ccccc1)C1=C[C@H](c2ccc3c(c2)OCO3)C[C@H](OCc2ccc(CO)cc2)O1,0,-4,0.9,0.8,0.8,-39
CN1c2ccccc2N(C)C1(C)c1ccccc1,0,2,0.7,0.7,0.8,70*
C[C@@H]1NC(=O)c2cc([N+](=O)[O-])cc(I)c2NCCCC[C@@H](C(N)=O)NC(=O)[C@H](CCC(=O)O)NC1=O,1,-6,1.2,1.1,0.8,-8
COc1ccc(S(=O)(=O)Nc2ccccc2OC)cc1NC(=O)CC1CC2CCC1C2 (stereo not given),0,1,0.9,0.9,0.6,-24
SMILES,Redox H2O2 prof,Efa HMGR inh,PMI act,PMI act hi M6P,Diaphorase act,NCF1 inh
NCCc1nc(-c2ccccc2)cs1,0,2,1,1,1,nt
COc1ccc(S(=O)(=O)N(NC2=NS(=O)(=O)c3ccccc32)C(=O)C(C)C)cc1,0,11*,1.2,1,1,-2
COc1ccc(/C(C)=N/Nc2ccc(C(=O)O)cc2)cc1OC,0,1,1.8,2.5*,1,-6
O=C(CNC(=S)N(Cc1ccccc1F)C1CCCCC1)NCCCN1CCOCC1,0,13*,1,1,1,-3
C/C(=N\NC(=O)Cn1nnc2ccccc21)c1ccco1,-1,-4,1,1,1.1,-7
Cc1cccc(C)c1OCC(=O)Nn1c(=O)[nH]c2ccccc2c1=O,0,11*,1,0.9,1.1,-17
C/C(=N\Nc1ccc(Cl)cc1)c1c(O)cc(C)oc1=O,0,2,1.7,2.6*,0.9,7
Cn1cc([C@@H]2C[C@H]3CN(Cc4cccc(Cl)c4)C(=O)[C@]34CCCN24)c2ccccc21,-1,-3,0.8,0.7,0.7,-158
Cc1cc2c(s1)c1cnn(CC(=O)NCCc3ccccc3)c(=O)c1n2C,-2,-2,1,1,0.9,30*
Cc1cc(N2CCN(S(=O)(=O)c3ccc4c(c3)OCCO4)CC2)n2ncnc2n1,0,-1,0.9,0.9,0.9,-3
CC(=O)Nc1ccc2c(c1)OCCO2,3,16*,1,0.9,0.9,nt
N#Cc1ccccc1NC(=O)C1SC(=Nc2ccccc2)C(C(=O)Nc2ccc(Cl)cc2)=C1N (stereo not given),0,-1,1.8,2.3*,0.9,-50
Cc1cc(C(F)F)nn1CC(=O)NC1C(=O)N2C(C(=O)O)=C(CSc3nnnn3C)CSC12 (stereo not given),0,-6,1.1,1.1,1,-1
O=c1[nH]c(CN2CCN(S(=O)(=O)c3cccs3)CC2)nc2c(Br)cc(Br)cc12,0,-8,1,1,1,-43
CCN(CC)C1=NS(=O)(=O)c2cc([N+](=O)[O-])ccc21,0,-1,1.3,1.2,0.9,56*
O=C1c2ccccc2C(=O)c2c1cccc2N1CCCC1,0,-1,1,0.8,0.8,5
CCN(CC)S(=O)(=O)c1ccc(S(=O)(=O)N2CCCC2)cc1,1,9.9*,nt,nt,nt,-45
COc1ccccc1C(=O)N(CCC1CCCN1C)c1nc2ccccc2s1 (stereo not given),-1,0,1,1,1.1,-2
C(=N\n1cnnc1)/c1ccc(N2CCOCC2)cc1,0,0,1,0.9,0.8,-18
